{"data": "Results of several laboratories", "SLC6A2": "Sodium-dependent noradrenaline transporter (SLC6A2, Homo sapiens, UniProt P23975)", "Oprk1": "Kappa-type opioid receptor (Oprk1, Mus musculus, UniProt P33534)", "MPO": "Myeloperoxidase (MPO, Homo sapiens, UniProt P05164)", "note": "Compare with care: the assays were run in different laboratories."}
{"Compound": "CCOC(=O)[C@@]12C[C@@H]1[C@@H](n1cnc3c(NCCCCCc4ccccc4)nc(C#Cc4ccc(Cl)s4)nc31)[C@H](O)[C@@H]2O", "target": "SLC6A2", "assay": "transporter uptake, inhibitor, radiometric", "test system": "HEK293", "conditions": "10 µM", "inhibition [%]": 0}
{"Compound": "CC(C)[C@H](CN1CCc2ccccc2C1)NC(=O)c1ccc(F)cc1", "target": "Oprk1", "assay": "ligand displacement, radioligand", "conditions": "10 µM", "inhibition [%]": 88.7}
{"Compound": "CCOC(=O)[C@@]12C[C@@H]1[C@@H](n1cnc3c(Nc4ccccc4)nc(C#Cc4ccc(Cl)s4)nc31)[C@H](O)[C@@H]2O", "target": "SLC6A2", "assay": "ligand displacement, radioligand", "conditions": "10 µM", "inhibition [%]": 78}
{"Compound": "C#Cc1cc(-c2cc(Nc3nc(N[C@@H](C)c4ccc(F)cn4)ncc3Cl)n[nH]2)ccc1C=O", "target": "Interferon-induced, double-stranded RNA-activated protein kinase (EIF2AK2, Homo sapiens, UniProt P19525)", "assay": "enzyme activity, inhibitor", "conditions": "0.2 µM", "inhibition [%]": 7.44}
{"Compound": "COc1ccc(C(=O)NC2CCCc3c2[nH]c2c(Cl)cccc32)cc1OC (stereo not drawn)", "target": "Cysteinyl leukotriene receptor 1 (CYSLTR1, Homo sapiens, UniProt Q9Y271)", "assay": "calcium signal, antagonist", "test system": "HEK293", "conditions": "33 µM", "inhibition [%]": "~41"}
{"Compound": "NC/C(=C\\F)COc1cccc(Cn2c(=S)[nH]c(=O)c3[nH]cnc32)c1", "target": "MPO", "assay": "enzyme activity, inhibitor, fluorescence", "conditions": "3.333 µM", "inhibition [%]": 99.2}
{"Compound": "CC(C)[C@@H](CN1CCc2ccccc2C1)NC(=O)c1ccc([N+](=O)[O-])s1", "target": "Oprk1", "assay": "ligand displacement, radioligand", "conditions": "10 µM", "inhibition [%]": 68.8}
{"Compound": "O=c1c(O[C@@H]2O[C@H](CO)[C@H](O)[C@H](O)[C@H]2O)c(-c2ccc(O)c(O)c2)oc2cc(O)cc(O)c12", "target": "srtA (Staphylococcus aureus, UniProt Q2FV99)", "assay": "enzyme activity, inhibitor, FRET", "conditions": "120 µM", "inhibition [%]": 79.1}
{"Compound": "CC(C)[C@@H](CN1CCc2ccccc2C1)NC(=O)C=Cc1ccccc1", "target": "Oprk1", "assay": "ligand displacement, radioligand", "conditions": "10 µM", "inhibition [%]": 22.7}
{"Compound": "CC(C)OCCn1c(=S)[nH]c(=O)c2[nH]ccc21", "target": "MPO", "assay": "enzyme activity, inhibitor, fluorescence", "conditions": "0.3704 µM", "inhibition [%]": 96.2}
{"Compound": "CCOC(=O)C12CC1C(n1ccc3c(NCCCc4ccccc4)nc(C#Cc4ccc(Cl)s4)nc31)C(O)C2O (stereo not drawn)", "target": "SLC6A2", "assay": "ligand displacement, radioligand", "conditions": "10 µM", "inhibition [%]": 50}
{"Compound": "Cc1cc(F)cc2c(CCC(=O)N[C@@H]3C(=O)NC[C@H]3O)c(-c3ccc(F)cc3)[nH]c12", "target": "SLC6A2", "assay": "cell-free assay", "conditions": "10 µM", "inhibition [%]": 21}
{"Compound": "CC(C)[C@@H](CN1CCc2ccccc2C1)NC(=O)c1cccc(-c2ccccc2)c1", "target": "Oprk1", "assay": "ligand displacement, radioligand", "conditions": "10 µM", "inhibition [%]": 66}
{"Compound": "CCOC(=O)[C@@]12C[C@@H]1[C@@H](n1cnc3c(NCCCCCCc4ccccc4)nc(I)nc31)[C@H](O)[C@@H]2O", "target": "SLC6A2", "assay": "ligand displacement, radioligand", "conditions": "10 µM", "inhibition [%]": 52}
{"Compound": "CC(C)[C@@H](CN1CCc2ccccc2C1)NC(=O)c1cccc(-c2cccnc2)c1", "target": "Oprk1", "assay": "ligand displacement, radioligand", "conditions": "10 µM", "inhibition [%]": 74.3}
{"Compound": "CCOC(=O)[C@@]12C[C@@H]1[C@@H](n1cnc3c(NCCCCCc4ccccc4)nc(C#Cc4ccccc4)nc31)[C@H](O)[C@@H]2O", "target": "SLC6A2", "assay": "transporter uptake, inhibitor, radiometric", "test system": "HEK293", "conditions": "10 µM", "inhibition [%]": 1}
{"Compound": "COc1ccc(Cl)cc1-c1cc(=O)[nH]c(=S)n1CC(N)=O", "target": "MPO", "assay": "enzyme activity, inhibitor, fluorescence", "conditions": "30 µM", "inhibition [%]": 98.3}
{"Compound": "N#CC[C@@]12C[C@@H]1[C@@H](n1cnc3c(Nc4ccccc4)nc(C#Cc4ccc(Cl)s4)nc31)[C@H](O)[C@@H]2O", "target": "SLC6A2", "assay": "ligand displacement, radioligand", "conditions": "10 µM", "inhibition [%]": 37}
{"Compound": "CC(C)[C@@H](CN1CCc2ccccc2C1)NC(=O)c1c(Cl)cncc1Cl", "target": "Oprk1", "assay": "ligand displacement, radioligand", "conditions": "10 µM", "inhibition [%]": 70.9}
{"Compound": "CCOC(=O)[C@@]12C[C@@H]1[C@@H](n1ccc3c(NCCCCc4ccccc4)nc(C#Cc4ccccc4)nc31)[C@H](O)[C@@H]2O", "target": "SLC6A2", "assay": "ligand displacement, radioligand", "conditions": "10 µM", "inhibition [%]": 81}
{"Compound": "Cc1cc(O)c(-c2ccc([C@@H](C)CN(C)C)cc2)c2c1[nH]c(=O)c1sccc12", "target": "Serine/threonine-protein kinase WNK4 (WNK4, Homo sapiens, UniProt Q96J92)", "assay": "enzyme activity, inhibitor", "conditions": "0.1 µM", "inhibition [%]": 1.12}
